Source: PubChem BioAssay (Sanford-Burnham Center for Chemical Genomics)
Scp1 inh: Scp-1 phosphatase inhibitors, primary screen, biochemical, colorimetric, uHTS. inhibition, % at 20 µM. Recombinant Scp1, phosphopeptide, malachite green phosphate absorbance. 340,000 tested, 0.88% active;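 active = inhibition above about 50% at 20 µM, limit read from the data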;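 note: plate controls were DMSO wells with enzyme for no effect and wells lacking enzyme for full effect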
Target sequence (Q9GZU7 76-261 limits assumed): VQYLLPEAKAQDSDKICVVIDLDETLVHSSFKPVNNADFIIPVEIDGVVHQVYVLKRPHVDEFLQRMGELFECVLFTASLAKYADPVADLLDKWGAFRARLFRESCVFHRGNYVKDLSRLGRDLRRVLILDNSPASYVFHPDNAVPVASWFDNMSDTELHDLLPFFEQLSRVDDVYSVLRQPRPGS
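assay system = SCP-1 phosphatase catalytic domain, residues 76-261 | buffer or medium = 50 mM Tris acetate pH 5.5, 0.005% Tween-20, 10 mM MgCl2 | incubation = enzyme reaction 45 min at room temperature, colour 5 min, stabilisation 30 min | signal = Phosphate-binding colour reagent, absorbance read at 630 nm | measure = % inhibition at 20 µM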
DNMT1 block: human DNMT1 methyltransferase inhibitors, primary screen, biochemical, molecular beacon, fluorescence, HinP1I cleavage, uHTS; DNA (cytosine-5)-methyltransferase 1 (Homo sapiens), P26358; inhibition (reported as % activation of signal), % at 10 µM; 360,000 tested, 0.83% active; AID 588458, 2011; in the data active = inhibition above about 50%
SUMO1 PPI mod: modulators of SUMO1 protein-protein interactions, primary screen, biochemical, uHTS; SUMO1 binding to a labelled peptide, TR-FRET, 1 h; inhibition, % at 20 µM; 360,000 tested, 0.33% active; in the data active = inhibition above about 37%
Target sequence (P63165 whole entry, looked up): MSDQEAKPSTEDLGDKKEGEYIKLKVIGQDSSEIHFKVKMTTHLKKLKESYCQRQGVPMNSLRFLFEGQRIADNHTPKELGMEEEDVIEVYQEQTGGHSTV
LMPTP block: LMPTP phosphatase inhibitors, primary screen, biochemical, fluorescence intensity, uHTS; recombinant LMPTP-A, OMFP fluorogenic substrate; inhibition, % at 20 µM; 360,000 tested, 0.22% active; AID 651560, 2012;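 active = compounds that cut the enzyme signal by at least half of the control window in the single-dose screen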;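 note: plate controls were DMSO wells with enzyme plus substrate for no effect and substrate without enzyme for full effect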
Target sequence (P24666 whole entry, looked up): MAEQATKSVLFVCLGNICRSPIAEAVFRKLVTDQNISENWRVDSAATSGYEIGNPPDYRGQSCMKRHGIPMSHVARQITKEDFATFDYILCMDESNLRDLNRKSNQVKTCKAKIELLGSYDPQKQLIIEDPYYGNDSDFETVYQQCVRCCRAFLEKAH
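Test system: LMPTP-A, protein tyrosine phosphatase of low molecular weight; Input: 0.625 nM enzyme; Incubation: 50 min dark incubation at room temperature; Signal: endpoint fluorescence intensity from OMFP dephosphorylation; Read-out basis: % inhibition versus control wells.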
STEP inh: STEP phosphatase inhibitors, primary screen, biochemical, fluorescence intensity, uHTS. 360,000 tested, 0.25% active. Tyrosine-protein phosphatase non-receptor type 5 (Homo sapiens), P54829. AID 588621, 2011. recombinant STEP, OMFP fluorogenic substrate. inhibition, % at 20 µM;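 active = inhibition at 20 µM, scaled per plate between control wells, above about 37%, limit read from the data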;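 note: 0% = DMSO with enzyme and substrate and 100% = substrate only without enzyme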
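System: STEP (striatal-enriched tyrosine phosphatase) enzyme, cell-free; medium: Bis-Tris pH 6.0 buffer with DTT, detergent; dosing: 20 µM, 1% DMSO; times: reaction 20 min, ambient temperature; detection: fluorescence, 480/540 nm; read-out basis: normalized % inhibition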
Starred values were filed as active, the others as inactive. Most compounds without a hit are left out; they make up all but 1.8% or so of the library.

What do the screens show for `Nc1ccc2ncccc2c1N`?
Scp1 inh: -4; DNMT1 block: -6; SUMO1 PPI mod: 45*; LMPTP block: 8; STEP inh: 0

How did O=C1c2cccc3c([N+](=O)[O-])ccc(c23)C(=O)N1O do in these assays?
Scp1 inh: 83*; DNMT1 block: 71*; SUMO1 PPI mod: 32; LMPTP block: 22; STEP inh: 10

How did COC(=O)c1ccc(=O)c2nc3/c(=C/O)c(O)cc(=O)c3[nH]c12 do in these assays?
Scp1 inh: 58*; DNMT1 block: 108*; SUMO1 PPI mod: 5; LMPTP block: 81*; STEP inh: 100*

How did O=C(O)c1ccc(N=Nc2c(O)ccc3ncccc23)cc1 do in these assays?
Scp1 inh: 73*; DNMT1 block: 3; SUMO1 PPI mod: -13; LMPTP block: 15; STEP inh: 16

Results for CCOc1ccccc1NC(=S)N(CCCN1CCOCC1)Cc1cn(C)c2ccccc12 ?
Scp1 inh: 1; DNMT1 block: 0; SUMO1 PPI mod: 4; LMPTP block: -1; STEP inh: 5

Results for O=C(CSc1nc2ccccc2n1CCc1ccccc1)c1ccc(O)c(O)c1 ?
Scp1 inh: 69*; DNMT1 block: 97*; SUMO1 PPI mod: 73*; LMPTP block: 79*; STEP inh: 83*

Results for COc1ccc(-n2c(Cc3cccn3C)nnc2SCC(=O)NCc2ccco2)cc1 ?
Scp1 inh: 15; DNMT1 block: 1; SUMO1 PPI mod: -1; LMPTP block: -1; STEP inh: -1

Results for CCc1nn(C(C)C(=O)NCc2cccc(Cl)c2)c(=O)c2cc3occc3n12 (configuration not stated) ?
Scp1 inh: -1; DNMT1 block: 1; SUMO1 PPI mod: 0; LMPTP block: 3; STEP inh: 2

Results for NS(=O)(=O)c1ccc(CNC(=O)COc2ccc3c4c(c(=O)oc3c2)CCCC4)cc1 ?
Scp1 inh: -1; DNMT1 block: -1; SUMO1 PPI mod: 63*; LMPTP block: 0; STEP inh: 3

Results for Cc1ccc(C2(C)NC(=O)N(CC(=O)Nc3ccc4[nH]c(=O)[nH]c4c3)C2=O)cc1 (configuration not stated) ?
Scp1 inh: 2; DNMT1 block: 1; SUMO1 PPI mod: 72*; LMPTP block: 4; STEP inh: 0

How did O=C(NCC1CCCN(C(=O)c2cccc(C(F)(F)F)c2)C1)c1ccc(F)cc1 (configuration not stated) do in these assays?
Scp1 inh: -1; DNMT1 block: 0; SUMO1 PPI mod: -1; LMPTP block: 0; STEP inh: -3

Results for CN(C)c1ccc(O)c2c1CC1CC3[C@@H](N(C)C)C(=O)C(C(N)=O)=C(O)[C@]3(O)C(=O)C1=C2O (some centres not stated) ?
Scp1 inh: 47; DNMT1 block: 90*; SUMO1 PPI mod: 23; LMPTP block: 35; STEP inh: 21

Results for CC(C)C[C@@H]1COc2cccc(N3CCN(Cc4ccccc4F)CC3)c2S(=O)(=O)N1 ?
SUMO1 PPI mod: -2; LMPTP block: -1

How did c1ccc2sc(-c3ccncc3)nc2c1 do in these assays?
Scp1 inh: -10; DNMT1 block: -2; SUMO1 PPI mod: -12; LMPTP block: -2; STEP inh: 0

How did NC(=O)C1(N2CCCCC2)CCN(C(=S)Nc2ccccc2)CC1 do in these assays?
Scp1 inh: -1; DNMT1 block: 0; SUMO1 PPI mod: 5; LMPTP block: -1; STEP inh: 18

Results for N#Cc1c(-c2ccccc2)nc(SCC(=O)Nc2ccc(OC(F)(F)Cl)cc2)[nH]c1=O ?
Scp1 inh: -13; DNMT1 block: -7; SUMO1 PPI mod: 7; LMPTP block: 4; STEP inh: -3

How did CCOC(=O)c1cc(C#N)c(SCC(N)=O)[nH]c1=O do in these assays?
Scp1 inh: 15; DNMT1 block: 10; SUMO1 PPI mod: 7; LMPTP block: 11; STEP inh: 0

Results for O=C(O)CCCCCn1c(SCc2cc(=O)n3ccccc3n2)nc2ccsc2c1=O ?
Scp1 inh: 8; DNMT1 block: 1; SUMO1 PPI mod: -8; LMPTP block: -1; STEP inh: -1

How did CN(C)c1ccc(C(=O)c2ccc(O)cc2O)cc1 do in these assays?
Scp1 inh: -14; DNMT1 block: -5; SUMO1 PPI mod: -5; LMPTP block: 1; STEP inh: 0

What do the screens show for `O=C(N1CCN(c2ncccn2)CC1)C12CC3CC(CC(C3)C1)C2`?
Scp1 inh: -15; DNMT1 block: 2; SUMO1 PPI mod: -2; LMPTP block: -2; STEP inh: 1

Results for COc1cc2c(c(OC)c1OC)C(c1ccccc1C)CC(=O)O2 (configuration not stated) ?
Scp1 inh: -1; DNMT1 block: 5; SUMO1 PPI mod: 0; LMPTP block: -1; STEP inh: -1

What do the screens show for `C=CCN1CC(=O)N2C(c3ccccc3)c3[nH]c4ccccc4c3C[C@H]2C1=O` (some centres not stated)?
Scp1 inh: 11; DNMT1 block: 0; SUMO1 PPI mod: -4; LMPTP block: -1; STEP inh: 2

How did Cc1cc(C)n2nc(SCC(=O)N/N=C/c3ccc(F)cc3)nc2n1 do in these assays?
Scp1 inh: 3; DNMT1 block: 3; SUMO1 PPI mod: 51*; LMPTP block: -2; STEP inh: -4

How did COc1cc(/C=N/NC(=O)c2nnn(-c3nonc3N)c2C(C)C)ccc1OCc1ccccc1 do in these assays?
Scp1 inh: -7; DNMT1 block: -15; SUMO1 PPI mod: -3; LMPTP block: 6; STEP inh: 2

How did Fc1ccccc1-c1nc(NCCCN2CCOCC2)c2ccccc2n1 do in these assays?
Scp1 inh: -3; DNMT1 block: 1; SUMO1 PPI mod: 0; LMPTP block: 51*; STEP inh: -4

What do the screens show for `Fc1cccc(Cc2c(-c3ccco3)nc3ccc(Br)cn23)c1`?
DNMT1 block: 50*; SUMO1 PPI mod: 2; LMPTP block: 9; STEP inh: 3

How did O=C1NCCOC(=O)[C@@H](Cc2ccc(F)cc2)C/C=C\C[C@@H]1CC(=O)N(CCO)Cc1ccccc1 do in these assays?
Scp1 inh: -5; DNMT1 block: 5; SUMO1 PPI mod: -2; LMPTP block: 5; STEP inh: 6

Results for O=C(CSc1nnc(-c2ccco2)c(-c2ccco2)n1)Nc1ccccc1 ?
Scp1 inh: 58*; DNMT1 block: 118*; SUMO1 PPI mod: 77*; LMPTP block: 53*; STEP inh: 18
